Activity calls are given as the source filed them.
Key:
Canis familiaris [1] = assay: Antiarrhythmic property Mean blood pressure(post drug) is compared to Lidocaine using doses(3 and 6 mg/kg); format: functional, Canis lupus familiaris
Summary of the method: (§1)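 Mongrel dogs (~12–25 kg), 1–4 days after coronary occlusion leaving a surviving epicardial rim, anesthetized with sodium pentobarbital (~30 mg/kg). 12-lead ECG monitored throughout. Agent given iv at 3 and 6 mg/kg. Parameters recorded before (drug free) and after dosing. Programmed electrical stimulation tested SVT inducibility (≥250 beats/min, ≥30 s) at baseline, ~2–5 min after each dose, and at 30 min.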

Canis familiaris [2] = assay: Antiarrhythmic property Mean blood pressure (drug free) is compared to Lidocaine using doses(3 and 6 mg/kg).; format: functional, Canis lupus familiaris; summary of the method: as §1
Canis familiaris [3] = assay: Antiarrhythmic property Heart rate (post drug) is compared to Lidocaine using doses(3 and 6 mg/kg). system.; format: functional, Canis lupus familiaris; summary of the method: as §1
Canis familiaris [4] = assay: (§2) Antiarrhythmic property His-Purkinje conduction time(post drug) is compared to lidocaine(2) using doses(3 and 6 mg/kg); format: functional, Canis lupus familiaris, His-Purkinje system
Summary of the method: (§3)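 Mongrel dogs (about 12–25 kg), 1–4 days after coronary occlusion infarction, under sodium pentobarbital (~30 mg/kg) with 12-lead ECG monitoring. Agents and lidocaine were given iv at 3 and 6 mg/kg. Programmed ventricular stimulation was applied at baseline, about 2–5 min after each dose, and at 30 min. SVT was defined as ≥250 beats/min lasting ≥30 s. Pre means drug-free; post means after dosing.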

Canis familiaris [5] = assay: (§4) Antiarrhythmic property Nonsustained ventricular tachycardia is compared to lidocaine(2) using doses(3 and 6 mg/kg); format: functional, Canis lupus familiaris, Heart; summary of the method: as §1
Canis familiaris [6] = assay: Antiarrhythmic property Heart rate (drug free) is compared to Lidocaine using doses (3 and 6 mg/kg).; format: functional, Canis lupus familiaris; summary of the method: as §1
Canis familiaris [7] = assay: (§5) Antiarrhythmic property ventricular effective refractory period(drug free) is compared to lidocaine(2) using doses(3 and 6 mg/kg); format: functional, Canis lupus familiaris, Heart; summary of the method: as §1
Canis familiaris [8] = assay: Antiarrhythmic properties are compared to lidocaine(2) using doses(3 and 6 mg/kg) measures His-Purkinje conduction time(drug free); format: functional, Canis lupus familiaris, His-Purkinje system; summary of the method: as §1
Canis familiaris [9] = assay: Tested for antiarrhythmic property by measuring ability to decrease heart rate(drug free) is compared to Lidocaine using doses (3 and 6 mg/kg).; format: functional, Canis lupus familiaris; summary of the method: as §3
Canis familiaris [10] = assay: Antiarrhythmic property ventricular effective refractory period(post drug) is compared to lidocaine(2) using doses(3 and 6 mg/kg); format: functional, Canis lupus familiaris, Heart; summary of the method: as §3
Canis familiaris [11] = assay: Antiarrhythmic properties are compared to lidocaine(2) using doses(3 and 6 mg/kg). Time required for the ventricular myocardium to undergo depolarization and repolarization ((post drug); format: functional, Canis lupus familiaris; summary of the method: as §3
Canis familiaris [12] = assay: Tested for antiarrhythmic property by measuring ability to decrease heart rate(post drug) is compared to Lidocaine using doses(3 and 6 mg/kg).; format: functional, Canis lupus familiaris; summary of the method: as §3
Canis familiaris [13] = assay: as §4; format: functional, Canis lupus familiaris, Heart; summary of the method: as §3; remark: listed apart in the source
Canis familiaris [14] = assay: Tested for antiarrhythmic property by measuring ability to decrease Mean blood pressure(post drug) is compared to Lidocaine using doses(3 and 6 mg/kg); format: functional, Canis lupus familiaris; summary of the method: as §3
Canis familiaris [15] = assay: as §5; format: functional, Canis lupus familiaris, Heart; summary of the method: as §3; remark: listed apart in the source
Canis familiaris [16] = assay: Antiarrhythmic properties are compared to lidocaine(2) using doses(3 and 6 mg/kg). Time required for the ventricular myocardium to undergo depolarization and repolarization (drug free); format: functional, Canis lupus familiaris; summary of the method: as §3
Canis familiaris [17] = assay: as §2; format: functional, Canis lupus familiaris, His-Purkinje system; summary of the method: as §3; remark: listed apart in the source
Canis familiaris [18] = assay: Tested for antiarrhythmic property by measuring ability to decrease Mean blood pressure (drug free) is compared to Lidocaine using doses(3 and 6 mg/kg).; format: functional, Canis lupus familiaris; summary of the method: as §3
Canis familiaris [19] = assay: Antiarrhythmic property is compared to lidocaine(2) using doses(3 and 6 mg/kg). Time required for the ventricular myocardium to undergo depolarization and repolarization (drug free); No effect; format: functional, organism-based; design: dose 6 mg/kg; settings: Canis lupus familiaris; summary of the method: as §1
Canis familiaris [20] = assay: Antiarrhythmic properties are compared to lidocaine(2) using doses(3 and 6 mg/kg). Time required for the ventricular myocardium to undergo depolarization and repolarization ((post drug); No effect; format: functional, organism-based; design: dose 6 mg/kg; settings: Canis lupus familiaris; summary of the method: as §1
Canis familiaris [21] = assay: Antiarrhythmic property A-V nodal conduction time(drug free) is compared to lidocaine(2) using doses(3 and 6 mg/kg); No effect; format: functional, organism-based; design: dose 6 mg/kg; settings: Canis lupus familiaris; Heart; summary of the method: as §1
Canis familiaris [22] = assay: Antiarrhythmic property A-V nodal conduction time(post drug) is compared to lidocaine(2) using dose (3 and 6 mg/kg); No effect; format: functional, organism-based; design: dose 6 mg/kg; settings: Canis lupus familiaris; Heart; summary of the method: as §1
Canis familiaris [23] = assay: Antiarrhythmic property ventricular effective refractory period(post drug) is compared to lidocaine(2) using doses(3 and 6 mg/kg); No effect; format: functional, organism-based; design: dose 6 mg/kg; settings: Canis lupus familiaris; Heart; summary of the method: as §1
Canis familiaris [24] = assay: Antiarrhythmic property ventricular effective refractory period(drug free) is compared to lidocaine(2) using doses(3 and 6 mg/kg); No effect; format: functional, organism-based; design: dose 6 mg/kg; settings: Canis lupus familiaris; Heart; summary of the method: as §1
Canis familiaris [25] = assay: Antiarrhythmic properties are compared to lidocaine(2) using doses(3 and 6 mg/kg). Time required for the ventricular myocardium to undergo depolarization and repolarization (drug free); No effect; format: functional, organism-based; design: dose 6 mg/kg; settings: Canis lupus familiaris; summary of the method: as §1
Canis familiaris [26] = assay: Antiarrhythmic property is compared to lidocaine(2) using doses(3 and 6 mg/kg). Time required for the ventricular myocardium to undergo depolarization and repolarization ((post drug); No effect; format: functional, organism-based; design: dose 6 mg/kg; settings: Canis lupus familiaris; summary of the method: as §1
Canis familiaris [27] = assay: Antiarrhythmic property Nonsustained ventricular tachycardia is compared to lidocaine(2) using dose of (3 and 6 mg/kg); format: functional, Canis lupus familiaris, Heart; summary of the method: as §3
Canis familiaris [28] = assay: Tested for antiarrhythmic property by measuring ability to decrease heart rate (post drug) is compared to Lidocaine using doses (3 and 6 mg/kg); format: functional, Canis lupus familiaris; summary of the method: as §3
Canis familiaris [29] = assay: Tested for antiarrhythmic property by measuring ability to decrease heart rate (drug free) is compared to Lidocaine using doses (3 and 6 mg/kg).; format: functional, Canis lupus familiaris; summary of the method: as §3

## c1ccc(CN2CC3CSCC(C3)C2)cc1 [listing 1 of 2 here]
Canis familiaris [1]
  MBP: 120 mmHg
Canis familiaris [2]
  MBP: 98 mmHg
Canis familiaris [3]
  HR: 162 beats min-1
Canis familiaris [4]
  HV interval: 40 ms
Canis familiaris [5]
  NSVT: 3 mg/kg
  VERP: 163 ms
Canis familiaris [6]
  HR: 162 beats min-1
Canis familiaris [7]
  VERP: 142 ms
Canis familiaris [8]
  HV interval: 30 ms

## c1ccc(CN2CC3CC(C2)CN(CC2CC2)C3)cc1
Canis familiaris [9]
  HR: 130 beats min-1
Canis familiaris [10]
  VERP: 230 ms
Canis familiaris [4]
  HV interval: 50 ms
Canis familiaris [11]
  QT: 260 ms
Canis familiaris [12]
  HR: 110 beats min-1
Canis familiaris [13]
  NSVT: 3 mg/kg
Canis familiaris [14]
  MBP: 37 mmHg
Canis familiaris [15]
  VERP: 160 ms
Canis familiaris [16]
  QT: 220 ms
Canis familiaris [17]
  HV interval: 50 ms
Canis familiaris [18]
  MBP: 130 mmHg

## c1ccc(CN2CC3CSCC(C3)C2)cc1 [listing 2 of 2 here]
Canis familiaris [19]
  QT: inactive
Canis familiaris [20]
  QT: inactive
Canis familiaris [21]
  AH interval: inactive
Canis familiaris [22]
  AH interval: inactive
Canis familiaris [23]
  VERP: inactive
Canis familiaris [24]
  VERP: inactive
Canis familiaris [25]
  QT: inactive
Canis familiaris [26]
  QT: inactive

## CC(C)N1CC2CC(CN(C(=O)c3ccc(NS(C)(=O)=O)cc3)C2)C1
Canis familiaris [27]
  NSVT: 6 mg/kg
Canis familiaris [28]
  HR: 150 beats min-1
Canis familiaris [14]
  MBP: 50 mmHg
Canis familiaris [29]
  HR: 150 beats min-1
Canis familiaris [18]
  MBP: 70 mmHg

From ChEMBL document CHEMBL1129356, “Novel 3,7-diheterabicyclo[3.3.1]nonanes that possess predominant class III antiarrhythmic activity in 1-4 day post infarction dog models: X-ray diffraction analysis of 3-[4-(1H-imidazol-1-yl)benzoyl]-7-isopropyl-3,7-diazabicyclo[3.3.1]nona ne dihydroperchlorate” (1996)
